# KCNK9 block = human KCNK9 channel inhibition. HEK293 KCNK9, FluxOR thallium flux fluorescence; stronger effect = lower value. Q9NPC2. 310,000 compounds, 1.2% hits. B-score at 10 µM;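 active = ratio B-score over 3 SD below the library mean, with starting fluorescence within 5 SD of its mean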;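 note: negative B-score means less thallium flux so channel inhibition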
# KCNQ1 act = potentiators or activators of human KCNQ1 potassium channel. P51787. CHO-K1 KCNQ1, thallium flux FluxOR fluorescence; stronger effect = higher value. B-score at 10 µM. 310,000 compounds, 0.35% hits;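 active = fluorescence ratio B-score, a plate-corrected score, at least three library SD, with initial intensity B-score within 5 SD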
#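 Schedule – 37 °C overnight plating, 90-min dark dye load, 20-min compound pretreatment · System – stable KCNQ1 CHO-K1 line · Probe or stimulus – thallium- and potassium-containing depolarizing buffer · Measured by – kinetic FluxOR fluorescence, 10 s baseline plus 110 s post-stimulus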
# Cl transport mod = modulators of human KCC2 chloride dependent transport. Q9H2X9. KCC2 cells, thallium flux FluoZin-2 fluorescence. B-score of Tl+ flux slope (higher = more flux/activation; lower = inhibition) at 10 µM. 190,000 compounds, 2.2% hits. AID 1456;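 active = thallium flux slope and its plate-corrected score both differing from the plate sample mean at a set confidence after two filtering rounds, in either direction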;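 note: slope of fluorescence scaled to starting intensity during 10 to 20 s after thallium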
# Target sequence (Q9H2X9 whole entry, looked up): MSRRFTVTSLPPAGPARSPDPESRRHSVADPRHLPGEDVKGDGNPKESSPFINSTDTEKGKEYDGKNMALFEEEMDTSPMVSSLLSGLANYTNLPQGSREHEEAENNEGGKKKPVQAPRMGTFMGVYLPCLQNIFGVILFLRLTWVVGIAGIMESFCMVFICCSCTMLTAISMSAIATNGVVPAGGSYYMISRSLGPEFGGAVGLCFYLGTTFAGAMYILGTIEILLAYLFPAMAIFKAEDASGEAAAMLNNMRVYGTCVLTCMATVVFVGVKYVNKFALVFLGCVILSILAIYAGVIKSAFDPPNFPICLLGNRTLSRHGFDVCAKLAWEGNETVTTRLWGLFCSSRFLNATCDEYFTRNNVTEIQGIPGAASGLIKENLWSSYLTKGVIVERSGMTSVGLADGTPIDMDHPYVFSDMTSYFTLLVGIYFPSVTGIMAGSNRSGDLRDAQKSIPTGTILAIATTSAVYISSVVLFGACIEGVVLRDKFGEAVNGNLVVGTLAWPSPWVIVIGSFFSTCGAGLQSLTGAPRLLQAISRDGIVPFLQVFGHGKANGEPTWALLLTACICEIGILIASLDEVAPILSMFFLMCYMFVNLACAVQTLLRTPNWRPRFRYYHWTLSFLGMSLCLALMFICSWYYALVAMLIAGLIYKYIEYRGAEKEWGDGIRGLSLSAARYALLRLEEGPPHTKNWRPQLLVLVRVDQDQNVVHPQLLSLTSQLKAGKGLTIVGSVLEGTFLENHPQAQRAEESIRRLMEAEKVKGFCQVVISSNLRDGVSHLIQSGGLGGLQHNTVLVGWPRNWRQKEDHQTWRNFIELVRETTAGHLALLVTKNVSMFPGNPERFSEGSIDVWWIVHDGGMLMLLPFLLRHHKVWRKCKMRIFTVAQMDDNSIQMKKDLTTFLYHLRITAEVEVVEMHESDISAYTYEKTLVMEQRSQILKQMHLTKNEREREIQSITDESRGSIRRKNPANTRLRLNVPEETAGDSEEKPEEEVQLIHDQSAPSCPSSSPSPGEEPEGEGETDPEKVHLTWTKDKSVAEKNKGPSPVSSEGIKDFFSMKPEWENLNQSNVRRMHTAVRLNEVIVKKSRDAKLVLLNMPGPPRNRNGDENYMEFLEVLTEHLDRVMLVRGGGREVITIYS
# KCNQ1 block = inhibitors of human KCNQ1 potassium channel; 310,000 compounds, 1.3% hits; B-score at 10 µM; CHO-K1 KCNQ1, FluxOR thallium flux fluorescence; stronger effect = higher value; P51787; AID 2642;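 active = compounds whose thallium flux B-score, printed positive for inhibition, exceeds three library SD while starting fluorescence stays within three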;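 note: channel opened by potassium depolarization with thallium stimulus after 20 min compound exposure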
# KCNK3 inh = human KCNK3 channel inhibition, primary screen; 340,000 compounds, 0.84% hits; B-score at 10 µM; CHO-KCNK3 thallium flux, FluxOR fluorescence; stronger effect = lower value; O14649; AID 602410;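 active = B-score under library mean minus 4 SD, starting fluorescence ratio at most library mean plus 5 SD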;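 note: more negative B-score means stronger inhibition of thallium flux through KCNK3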
# hERG protect = shields human hERG channel from block by proarrhythmic agents; Q12809; activation (rescue from dofetilide block), less the hit threshold, % at 10 µM; 310,000 compounds, 0.51% hits; CHO-hERG, FluxOR thallium flux, dofetilide IC70 present; AID 1511;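 active = activation above the mean of controls blocked by dofetilide plus 5 SD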;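 note: thallium influx through hERG after potassium depolarization seen as dye fluorescence rise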
# KCNK9 inh conf = confirmation of human KCNK9 potassium channel inhibitors; HEK293 KCNK9 cells, FluxOR thallium flux fluorescence; inhibition, % at 10 µM; 4,900 compounds, 43% hits; AID 492992; shares compounds with KCNK9 block;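 active = thallium signal inhibited by more than 5 SD of the compound-free buffer control wells, on both duplicate plates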;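 note: 0% = assay buffer control wells without compound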
# Kir21 sel = tests whether KCNK9 modulators also affect mouse Kir2.1; shares compounds with KCNK9 block; Kir2.1 cells, FluxOR thallium flux fluorescence; inhibition, % at 10 µM; 4,900 compounds, 4% hits;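 active = thallium signal drop more than 5 SD beyond the mean of the no-compound control wells, seen in both duplicate plates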;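 note: signal is fluorescence rise after thallium addition divided by baseline fluorescence; plate controls were assay buffer only for no effect and full block by chlorpromazine control for full effect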
# KCNK9 uninduced = second check of KCNK9 modulator effects in non-induced HEK293 cells; shares compounds with KCNK9 block; FluxOR thallium flux; inhibition, % at 10 µM; 4,900 compounds, 40% hits; AID 492997;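 active = thallium signal drop beyond 5 SD of the untreated control mean, on both duplicate plates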;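 note: plate controls were buffer only IC0 wells for no effect and SID17386958 at its maximal inhibitory level for full effect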
# An asterisk follows results filed as active; i = inactive; x = no result shown. This is a sample that favours compounds with a hit; in the whole collection about 4.1% have one here.
SMILES,KCNK9 block,KCNQ1 act,Cl transport mod,KCNQ1 block,KCNK3 inh,hERG protect,KCNK9 inh conf,Kir21 sel,KCNK9 uninduced
COc1ccccc1C(c1nnnn1C(C)(C)C)N1CCN(C(=O)c2ccco2)CC1 (stereo not drawn),-14*,i,1.7,i,i,-3,54%*,i,46%*
Cc1ccc(OCCn2c(=S)[nH]c3ccccc32)c(C(C)C)c1,i,i,x,i,i,-10,i,42%*,i
CC(=O)c1ccc(NC(=O)CCS(=O)(=O)c2ccc3c(c2)n(C)c(=O)c(=O)n3C)cc1,i,i,x,i,i,0,x,x,x
Cc1ccc2c(C)c(C(=O)N(Cc3ccc(F)cc3)C3CCS(=O)(=O)C3)oc2c1 (stereo not drawn),i,i,x,i,i,-11,x,x,x
COc1cc(CN2CCN(Cc3ccc(C(F)(F)F)cc3)CC2)cc(OC)c1OC,i,i,x,i,i,-5,i,i,i
CCc1ccc(CNC(=O)C2CCCN(S(=O)(=O)N3CC(C)CC(C)C3)C2)cc1 (stereo not drawn),-8.2*,i,x,i,i,-7,38%*,i,i
COc1cccc(C(=O)C2CCCN(C/C=C/c3ccccc3OC)C2)c1 (stereo not drawn),i,i,-0.71,i,i,-33,i,i,i
COc1ccc(CCNC(=O)Cn2ccc3c(OC)cccc3c2=O)cc1OC,i,i,0.55,i,i,-7,x,x,x
c1ccc(CCN(Cc2ccccc2)Cc2nc(C3CC3)no2)cc1,-9.6*,i,0.19,i,i,-3,i,i,38%*
CCC(C)c1ccc(NC(=S)N2CCN(C(=O)C3CCCO3)CC2)cc1 (stereo not drawn),i,i,x,i,i,-14,x,x,x
CN(CC(=O)NC(=O)NCc1ccccc1)Cc1ccc(Cl)c(Cl)c1,i,i,-2,i,i,-9,i,i,i
CCN(CC)c1ccc(/C=N/N2CCN(Cc3cccc4ccccc34)CC2)c(O)c1,i,i,x,i,i,-8,i,i,i
COC(=O)[C@]1(Cc2ccccc2)N[C@H](CN(C)S(=O)(=O)c2ccc(-c3ccccc3)cc2)[C@@H]2C(=O)N(C)C(=O)[C@@H]21,x,x,x,x,i,x,x,x,x
CN(C)S(=O)(=O)Oc1ccsc1C(=O)Nc1ccc(Cl)cc1,-11*,i,0.41,i,-11*,-8,33%*,i,40%*
CCOc1ccc(-c2nnc(SCC(=O)O)n2Cc2ccccc2)cc1,i,i,x,i,i,-8,x,x,x
CC(C)CCNC(=O)c1c(CSc2ccc(Cl)cc2)noc1C(=O)NCc1ccccc1,i,i,x,i,i,-6,i,i,i
CCOc1ccc2ncc(C(=O)c3ccc(OC)cc3)c(N3CCN(CC)CC3)c2c1,i,i,-1.2,i,i,-10,x,x,x
Cc1nnc(SCc2ccccc2)nc1-c1ccccc1,i,i,x,i,i,-11,i,i,i
Cc1cc(C(=O)NC(=S)Nc2ccccc2N2CCCC2)ccc1[N+](=O)[O-],i,i,2.3,i,i,-10,x,x,x
CSc1nc2ccccc2cc1/C=C(\C#N)c1ccccc1,-13*,i,0.032,i,i,-5,54%*,i,42%*
Cc1cccc(OCCCCCn2ccnc2)c1C,i,i,-0.81,i,i,-8,i,i,i
COc1ccccc1C(c1nnnn1C(C)(C)C)N1CCCCCC1 (stereo not drawn),-8.9*,i,-1.2,i,i,-3,30%*,i,28%*
COc1ccccc1NC(=O)c1ccc(CSc2ccccc2)o1,i,i,x,i,i,-4,x,x,x
CCc1ccccc1N1C(=O)CC(Sc2nccc(C)n2)C1=O (stereo not drawn),i,i,x,i,i,-6,i,i,i
CCCCNC(=O)c1onc(CSc2ccc(F)cc2)c1C(=O)NCCCC,i,i,-0.84,i,i,-11,i,i,i
SMILES,KCNK9 block,KCNQ1 act,Cl transport mod,KCNQ1 block,KCNK3 inh,hERG protect,KCNK9 inh conf,Kir21 sel,KCNK9 uninduced
COc1ccc(CN(CCC(c2ccccc2)c2ccco2)C(=O)c2ccco2)cc1 (stereo not drawn),-13*,i,0,i,i,-17,50%*,i,29%*
Cc1cc(C(C)(C)C)cc(C)c1Cn1c2[n+](c3ccc(C(F)(F)F)cc31)CCCCC2,-11*,i,0.29,6*,i,-26,71%*,i,i
O=C(NCC(=O)N1CCN(c2ncccn2)CC1)c1ccc(F)cc1,x,x,x,x,i,x,x,x,x
CCC1CN(C(=O)NCc2cccc(OC)c2)c2ccccc2O1 (stereo not drawn),i,i,x,i,i,-2,i,i,i
O=S(=O)(Nc1ncnc2scc(-c3ccc(F)cc3)c12)c1cc(F)ccc1F,i,i,-2,6*,i,-19,i,i,i
CCN(CC(=O)NCc1cccs1)C(=O)c1ccc(N(C)S(=O)(=O)c2ccc(C)cc2)cc1,x,x,x,x,i,x,x,x,x
CC(C)CCC(C)N=Cc1c(O)n(Cc2ccccc2)c(=O)c2ccccc12 (stereo not drawn),-13*,i,-0.33,i,i,-6,74%*,i,44%*
CCn1c(COc2cccc(C)c2)nc2ccccc21,i,i,-1.5,i,i,-7,x,x,x
Fc1ccccc1OCCSc1nnnn1-c1ccccc1,i,i,-2.2,i,i,-9,x,x,x
CCOc1cc(/C=C2\C(=O)N(Cc3ccc(C)cc3)C(C)=C2C(=O)OC)ccc1O,-11*,i,-0.027,7*,i,-8,41%*,i,32%*
COc1ccc(NC(=O)c2ccccc2Oc2ccccc2)c(OC)c1,-8.4*,i,x,i,i,-9,55%*,i,30%*
Oc1ccc(Cl)cc1CNCc1ccc(Cl)nc1,x,x,x,x,i,x,x,x,x
Cc1ccc(C)c(OCCC(=O)Nc2ccccc2C(=O)NC2CC2)c1,x,x,x,x,i,x,x,x,x

# Screening data: PubChem BioAssay, several laboratories
